This note sets out measurements from ChEMBL document CHEMBL1152544, “Inhibitory effect of beta-diketones and their metal complexes on TNF-alpha induced expression of ICAM-1 on human endothelial cells” (Bioorg Med Chem, 2009).

The nature of series [1]: Cytotoxicity against HUVEC assessed as cell viability at 60 ug/mL after 24 hrs by MTT assay. In kind it is cell-based. The note with it: human, HUVEC cells; read-out: Activity. Summed up:
(§1)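 Primary HUVEC were exposed for 24 h to compound or vehicle (DMSO alone, 0.25%). Medium was replaced with MTT for the final 4 h. Formazan was then dissolved in DMSO and read at 570 nm. Viability was also checked by trypan blue exclusion.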
A general note: Tetrazolium dyes change colour on reduction, which living cells bring about.

Series [2] has as its system HUVEC. Nature of the series: Antiinflammatory activity in HUVEC assessed as inhibition of TNF-alpha-induced cell surface ICAM1 expression at 60 ug/ml preincubated before TNFalpha challenge measured after 16 hrs by ELISA. Type of series: functional. The note with it: Homo sapiens. Summed up:
(§2)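 Primary umbilical-cord HUVEC in M-199 with 15% FCS were grown confluent on gelatinized plates. They were pretreated with compound in DMSO, then given TNF-α for 16 h. Cells were fixed in 1% glutaraldehyde (30 min, 4 °C) and blocked in 3% defatted milk (3 h, 37 °C). Detection used anti-ICAM-1 mAb overnight at 4 °C, then peroxidase secondary (3 h, 37 °C). Substrate was o-phenylenediamine in citrate pH 4.5, stopped with 2 N H2SO4, read at A490.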
(In general: An ELISA detects its analyte on a solid surface through an enzyme-linked reagent.)

The subject of series [3] is HUVEC. Kind of series: Cytotoxicity against HUVEC after 24 hrs by MTT assay. In kind it is cell-based. The settings on record: human. Summed up: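 Primary endothelial cells isolated from human umbilical cord, grown in M-199 with 15% fetal calf serum, L-glutamine, penicillin, streptomycin, amphotericin and endothelial-cell growth factor, and used after three passages. Cells exposed to vehicle (DMSO 0.25%) or a range of compound concentrations for 24 h. MTT added for the last 4 h, formazan dissolved in DMSO, absorbance read at 570 nm. Trypan blue exclusion also done.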

In series [4] the test system is HUVEC. Nature of the series: Antiinflammatory activity in HUVEC assessed as inhibition of TNF-alpha-induced cell surface ICAM1 expression at 271.4 uM/ml preincubated before TNFalpha challenge measured after 16 hrs by ELISA. In kind it is functional. The note with it: Homo sapiens. An outline of the steps: as §2
The test system of series [5] is HUVEC. Nature of the series: Antiinflammatory activity in HUVEC assessed as inhibition of TNF-alpha-induced cell surface ICAM1 expression preincubated before TNFalpha challenge measured after 16 hrs by ELISA. In kind it is functional, cell-based. The settings on record: Homo sapiens. An outline of the steps:
as §2

Series [6] concerns HUVEC. Nature of the series: Cytotoxicity against HUVEC assessed as cell viability at 6.25 to 200 ug/mL after 24 hrs by MTT assay. Type of series: cell-based. The settings on record: human. An outline of the steps:
as §1

Series [7] relates to HUVEC. Kind of series: Antiinflammatory activity in HUVEC assessed as inhibition of TNF-alpha-induced cell surface ICAM1 expression at 50 uM/ml preincubated before TNFalpha challenge measured after 16 hrs by ELISA. In kind it is functional. The settings on record: Homo sapiens.

Values after ≈ are worked out from the molar mass of the structure shown.

By inhibition is commonly meant the percentage by which the read-out fell short of the control. Usually IC50 stands for the concentration at which inhibition is half-maximal. Regarding `CC1=NN(c2ccccc2)C(=O)C1C(=O)c1ccccc1` (stereo not drawn), in series [1], the viability at 24 h, 60 ug/mL was found to be 95.8%. For the same compound, the inhibition at 60 µg/mL in the series with HUVEC [2] amounted to 75%. In addition, in the series on HUVEC [3], the MTD amounted to 271.4 uM/ml. Also, in the series on HUVEC [4], the inhibition at 271.4 µM worked out at 62%. Besides, the IC50 in the series on HUVEC [5] came out at 36.3 µg/mL (≈ 130 µM). Moreover, in the series with HUVEC [6], the Activity result was “Non-toxic”.

With `Cc1[nH]n(-c2ccccc2)c(=O)c1C(=O)CC(C)(C)C`, in series [1], the viability at 24 h, 60 ug/mL was determined as 97.1%. Also, the inhibition at 60 µg/mL in the series on HUVEC [2] stood at 35%.

In the case of `CC1=NN(c2ccccc2)C(=O)C1C(=O)C(C)(C)C` (stereo not drawn), the viability at 24 h, 60 ug/mL in series [1] worked out at 96.1%. For the same compound, the inhibition at 60 µg/mL with HUVEC [2] was 60%.

Regarding `COc1cc(/C=C/C(=O)CC(=O)/C=C/c2ccc(O)c(OC)c2)ccc1O` [CURCUMIN], the inhibition at 50 µM in the series with HUVEC [7] was 90%. In addition, the MTD in the series with HUVEC [3] was 50 uM/ml.

Regarding `CC(=O)C1C(=O)N(c2ccccc2)N=C1c1ccccc1` (stereo not drawn), the viability at 24 h, 60 ug/mL in series [1] came out at 97.9%. Also, the inhibition at 60 µg/mL in the series on HUVEC [2] was 20%.

Regarding `CC1=NN(c2ccccc2)C(=O)C1C(=O)c1ccco1` (stereo not drawn), the viability at 24 h, 60 ug/mL in series [1] amounted to 96.2%. For the same compound, in the series with HUVEC [2], the inhibition at 60 µg/mL amounted to 55%.

For `CC1=NN(c2ccccc2)C(=O)C1C(=O)CCC1CCCC1` (stereo not drawn), the viability at 24 h, 60 ug/mL in series [1] turned out to be 98.6%. In addition, the inhibition at 60 µg/mL in the series with HUVEC [2] is 35%.
